# Measurements taken from ChEMBL document CHEMBL2417487, “Asteriscane-type sesquiterpenoids from the soft coral Sinularia capillosa” (J Nat Prod, 2013).
# How the values were obtained:
# [1] = test system: Amphibalanus amphitrite; assay: Antifouling activity against barnacle Balanus amphitrite Darwin; assay type: functional, organism-based
# How it was run: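 Barnacle nauplii were reared to cyprids at 26−28 °C and fed Chaetoceros gracilis, reaching the cyprid stage within four days. Fresh cyprids were used for testing, and the value is reported as IC50.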
# [2] = Antiinflammatory activity in BALB/c mouse splenocytes assessed as inhibition of LPS-induced TNFalpha production at 10 uM after 24 hrs; assay type: functional; conditions: Splenocyte
# How it was run: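 BALB/c mouse splenocyte suspensions were cultured in RPMI 1640 with 10% FBS. Compounds were dissolved in DMSO and given at 10 μM for 24 h, followed by LPS stimulation at 1 μg/mL. NK-007 at 100 nM served as positive control. TNF-α in culture supernatants was measured with cytometric bead array kits and reported as inhibitory rate.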
# [3] = test system: HepG2; assay: Cytotoxicity against human HepG2 cells by MTT assay; assay type: functional, cell-based
# [4] = test system: HCT-8; assay: Cytotoxicity against human HCT8 cells by MTT assay; assay type: functional, cell-based
# [5] = test system: BGC-823; assay: Cytotoxicity against human BGC823 cells by MTT assay; assay type: functional, cell-based
# [6] = test system: A549; assay: Cytotoxicity against human A549 cells by MTT assay; assay type: functional, cell-based
# [7] = test system: SK-OV-3; assay: Cytotoxicity against human SKOV3 cells by MTT assay; assay type: functional, cell-based
IC50 [1] [µM],EC50 [1] [µg/mL],Structure (SMILES),inhibition at 10 µM [2] [%],IC50 [3] [µg/mL],IC50 [4] [µg/mL],IC50 [5] [µg/mL],IC50 [6] [µg/mL],IC50 [7] [µg/mL]
74,–,CC(=O)CC/C=C(/C)C[C@H]1CC(C)(C)CC1=O [(-)-SINULARONE A],23,–,–,–,–,–
–,–,C/C1=C/C2=C(CC(C)(C)[C@@H]2O)[C@H](C)CC[C@@H]1O,16,> 10,> 10,> 10,> 10,> 10
–,–,CC1=C[C@@]23CC(C)(C)C[C@@]2(O)[C@H](C)CC[C@@H]1O3,–,> 10,> 10,> 10,> 10,> 10
–,–,C/C(=C/CC[C@H](C)O)CC1=CC(C)(C)CC1=O,–,> 10,> 10,> 10,> 10,> 10
–,–,C/C1=C/C2=C(CC(C)(C)[C@H]2O)[C@H](C)CC[C@@H]1O,–,> 10,> 10,> 10,> 10,> 10
–,–,CC1=C[C@]2(O)CC(C)(C)C[C@]23O[C@@]1(O)CC[C@H]3C,–,> 10,> 10,> 10,> 10,> 10
–,–,C/C1=C/C2=CC(C)(C)C[C@]2(OO)[C@H](C)CC[C@@H]1O,–,> 10,> 10,> 10,> 10,> 10
–,–,CC1=CC2=CC(C)(C)C[C@@]23O[C@]1(O)CC[C@H]3C,–,> 10,> 10,> 10,> 10,> 10
–,–,CC(=O)C[C@@H]1CC(C)(C)C=C1[C@]1(C)CCC(=O)O1,–,> 10,> 10,> 10,> 10,> 10
–,–,CC1(C)CC2=C[C@@](C)(O)[C@@]3(O)CC[C@@](C)(O)[C@]2(C1)O3,–,> 10,> 10,> 10,> 10,> 10
–,–,C/C1=C/C2=C(CC(C)(C)C2=O)[C@H](C)CCC1=O,–,> 10,> 10,> 10,> 10,> 10
–,–,C/C1=C/C2=C(CC(C)(C)C2=O)[C@H](C)CC[C@@H]1O,–,> 10,> 10,> 10,> 10,> 10
–,13.9,CC(=O)CC/C=C(/C)C[C@@H]1CC(C)(C)CC1=O,–,–,–,–,–,–
–,–,C/C1=C/C2=CC(C)(C)C[C@@]2(OO)[C@H](C)CC[C@@H]1O,–,> 10,> 10,> 10,> 10,> 10
9.7,–,C[C@@H]1CCC(=O)[C@](C)(O)/C=C2/CC(C)(C)C[C@@H]21,–,> 10,> 10,> 10,> 10,> 10
–,–,C/C1=C/[C@]23O[C@]2(CC(C)(C)C3=O)[C@H](C)CC[C@@H]1O,–,> 10,> 10,> 10,> 10,> 10
–,–,C[C@@H]1CC[C@]2(O)O[C@]13CC(C)(C)[C@H](O)C3=C[C@@]2(C)O,–,> 10,> 10,> 10,> 10,> 10
54,–,C[C@@H]1CC[C@]2(O)O[C@]13CC(C)(C)CC3=C[C@@]2(C)O,21,> 10,> 10,> 10,> 10,> 10
–,–,CC(=O)/C=C1/CC(C)(C)C[C@]12OC(=O)CC[C@H]2C,–,> 10,> 10,> 10,> 10,> 10
–,–,CC(=O)CC/C=C(/C)CC1=CC(C)(C)CC1=O,–,> 10,> 10,> 10,> 10,> 10
